We go through six compounds from ChEMBL document CHEMBL2380295, “Structure-activity studies on the side chain of a simplified analog of aplysiatoxin (aplog-1) with anti-proliferative activity” (Bioorg Med Chem, 2013).

Data set [1] is described as follows: Octanol-water partition coefficient, log P of the compound by HPLC analysis. Type of data set: physicochemical. A digest of the protocol:
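log P was estimated from HPLC retention, with column dead time measured using unretained formamide.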

For another data set, the system named is SNB-75. Put plainly: Growth inhibition of human SNB75 cells after 48 hrs by sulforhodamine B assay. Type of data set: functional. The settings on record: SNB-75, 48 h. A digest of the protocol:
(§1)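 Yamori 39-line human cancer panel, NCI method with modifications. Cells plated in RPMI 1640 plus 5% FBS, attached overnight, then exposed 48 h to compound at 10^-8, 10^-7, 10^-6, 10^-5 and 10^-4 M. Sulforhodamine B staining read at 525 nm; % growth = 100[(T−T0)/(C−T0)] from duplicate-point averages, with T0 the time-zero absorbance. GI50 is the concentration giving 50.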
(The SRB assay estimates cell density from bound dye.)

The test system of a further data set is NCI-H460. Briefly: Growth inhibition of human NCI-H460 cells after 48 hrs by sulforhodamine B assay. The settings on record: NCI-H460, 48 h. The format is functional. In short, it runs like this:
as §1

A further data set relates to DMS-273. Put plainly: Growth inhibition of human DMS273 cells after 48 hrs by sulforhodamine B assay. The format is functional. Particulars: DMS-273, 48 h. In short, it runs like this: as §1
The nature of data set [2]: Growth inhibition of human HBC5 cells after 48 hrs by sulforhodamine B assay. Type of data set: functional. Particulars: HBC5, 48 h. In short, it runs like this: as §1
The target of data set [3] is Protein kinase C delta type (Homo sapiens, UniProt Q05655). Put plainly: Inhibition of [3H]PDBu binding to PKCdelta-C1A domain peptide (unknown origin). A digest of the protocol:
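Competitive [3H]PDBu binding used 14 or 40 nM PKCδ C1 peptide and 20 nM [3H]PDBu (19.6 Ci/mmol), in 50 mM Tris-maleate (pH 7.4 at 4 °C) with 50 µg/mL phosphatidylserine, 3 mg/mL bovine γ-globulin and varied inhibitor concentrations. IC50 was taken as 50% inhibition of specific binding. Ki was derived by the Sharkey–Blumberg method.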

Data set [4] relates to Human gammaherpesvirus 4. Put plainly: Induction of EBV-early antigen expressed in human Raji cells at 10^-6 M after 48 hrs by immunofluorescence assay relative to control. The format is organism-based. Particulars: human gammaherpesvirus 4, raji, 1 µM. In short, it runs like this:
(§2)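 Raji B-lymphoblastoid cells (5 × 10^5/mL) in RPMI 1640 with 10% FBS, with 4 mM sodium n-butyrate as synergist and test compound at 10^-7 or 10^-6 M (final DMSO 0.4%). Incubated 48 h at 37 °C under 5% CO2. Smears were stained by indirect immunofluorescence using NPC patient serum and FITC anti-human IgG. At least 500 cells counted; % EA-positive recorded; n = 3, SEM.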

Data set [5] concerns Human gammaherpesvirus 4. Briefly: Induction of EBV-early antigen expressed in human Raji cells at 10^-7 M after 48 hrs by immunofluorescence assay relative to control. Type of data set: organism-based. The settings on record: human gammaherpesvirus 4, raji, 0.1 µM. In short, it runs like this:
as §2

Structures are written as SMILES. pKi: −log10 of the molar value.

Sequence of Protein kinase C delta type (Q05655 whole entry, the tested form may be a part): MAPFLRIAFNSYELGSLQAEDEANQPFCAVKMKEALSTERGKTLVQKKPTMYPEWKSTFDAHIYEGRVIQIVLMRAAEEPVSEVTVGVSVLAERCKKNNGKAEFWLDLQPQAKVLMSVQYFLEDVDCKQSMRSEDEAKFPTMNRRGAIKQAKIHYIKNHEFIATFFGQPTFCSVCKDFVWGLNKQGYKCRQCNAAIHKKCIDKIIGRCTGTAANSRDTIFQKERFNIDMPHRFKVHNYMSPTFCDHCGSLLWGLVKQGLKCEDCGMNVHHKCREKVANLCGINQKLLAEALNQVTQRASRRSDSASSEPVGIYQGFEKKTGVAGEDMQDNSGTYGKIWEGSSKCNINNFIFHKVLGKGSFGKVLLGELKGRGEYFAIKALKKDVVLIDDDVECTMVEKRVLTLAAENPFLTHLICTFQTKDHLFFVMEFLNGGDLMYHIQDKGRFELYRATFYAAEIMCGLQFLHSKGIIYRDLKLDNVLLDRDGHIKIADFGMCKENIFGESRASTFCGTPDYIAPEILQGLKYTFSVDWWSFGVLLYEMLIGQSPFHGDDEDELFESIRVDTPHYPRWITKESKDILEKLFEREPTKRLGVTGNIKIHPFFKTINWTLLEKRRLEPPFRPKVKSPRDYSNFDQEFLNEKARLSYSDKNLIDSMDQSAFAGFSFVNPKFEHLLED

Regarding `CC1(C)CC[C@@H]2CC(=O)O[C@@H](CO)CC(=O)O[C@@H]3C[C@@H](CCCCc4ccccc4)O[C@@]1(C3)O2`, the logP (as a rule, the decadic logarithm of the partition coefficient of the neutral form, usually between octanol and water) in data set [1] is 4.8. Consider `CC1(C)CC[C@@H]2CC(=O)O[C@@H](CO)CC(=O)O[C@@H]3C[C@@H](CCCCc4cccc(O)c4)O[C@@]1(C3)O2`, for which the GI50 – broadly, the concentration that inhibits growth by half – in the data set on SNB-75 is 15.8 µM; with NCI-H460, 2.51 µM; in the data set with DMS-273, 12.6 µM; in data set [2], 17.4 µM. Consider `C[C@H]1[C@@H]2C[C@@]3(O[C@H](CCC3(C)C)CC(=O)O[C@@H](CO)CC(=O)O2)O[C@@H]1CCCCc1cccc(O)c1`, for which the pKi (usually the negative decadic logarithm of the Ki, by convention in mol/L) in data set [3] was 7.66. For `CO[C@@H](CC[C@H](C)[C@H]1O[C@@]23C[C@H](OC(=O)C[C@H]([C@@H](C)O)OC(=O)C[C@](O)(O2)[C@H](C)CC3(C)C)[C@@H]1C)c1cc(O)ccc1Br` [APLYSIATOXIN], the logP in data set [1] amounted to 5.4.

For the compound `CO[C@@H](CC[C@H](C)[C@H]1O[C@@]23C[C@H](OC(=O)C[C@H]([C@@H](C)O)OC(=O)C[C@](O)(O2)[C@H](C)CC3(C)C)[C@@H]1C)c1cccc(O)c1` [DEBROMOAPLYSIATOXIN], the pKi in data set [3] was 8.01. For `CCCCCCCCCCCCCC(=O)O[C@@H]1[C@@H](C)[C@@]2(O)[C@@H](C=C(CO)C[C@]3(O)C(=O)C(C)=C[C@@H]23)[C@@H]2C(C)(C)[C@]12OC(C)=O` [PHORBOL MYRISTATE ACETATE], the Activity in the data set with Human gammaherpesvirus 4 [4] was determined as 31.5%; in the data set on Human gammaherpesvirus 4 [5], 29.4%.
